According to paper PMC11966317 (ACS Omega, 2025):

Legend:
[1] = tested on: heart, liver, spleen, lungs, and kidneys; experiment: HE staining of major organs after treatment; type: in vivo, NOD/SCID mice; conditions: kidneys after 10 mg/kg every 3 days, five doses
CHO-hPD-L1 tumors = experiment: Tumor volume and body weight during treatment; type: in vivo, NOD/SCID mice; conditions: 10 mg/kg every 3 days, five doses, monitored every 3 days
In short: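 Mice bearing CHO-hPD-L1 tumours were randomised to PBS or the anti-PD-L1 antibody (n = 3 each). Either was given at 10 mg/kg via the tail vein every 3 days, five doses over a 14-day cycle. Tumour volume and body weight were recorded. Endpoint was tumour volume >1500 mm3 or maximum diameter >20 mm.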

Substance: Atezolizumab: anti-PD-L1 monoclonal antibody
- histopathology of major organs (HE staining) [1]: No histopathological abnormalities
- body weight versus PBS group (CHO-hPD-L1 tumors): no notable differences in body weight
